According to ChEMBL document CHEMBL1135255, “Design, synthesis and bioactivity evaluation of tribactam beta lactamase inhibitors” (Bioorg Med Chem Lett, 2002):

Tests used:
[1] = molecular target: T1, Beta-lactamase 1 (Bacillus cereus) (UniProt P00809); test: Inhibitory activity at beta-lactamase I from Bacillus cereus expressed as percent inhibition of beta-lactam hydrolysis at a concentration of 10.0 umol/L
T1 sequence (whole entry): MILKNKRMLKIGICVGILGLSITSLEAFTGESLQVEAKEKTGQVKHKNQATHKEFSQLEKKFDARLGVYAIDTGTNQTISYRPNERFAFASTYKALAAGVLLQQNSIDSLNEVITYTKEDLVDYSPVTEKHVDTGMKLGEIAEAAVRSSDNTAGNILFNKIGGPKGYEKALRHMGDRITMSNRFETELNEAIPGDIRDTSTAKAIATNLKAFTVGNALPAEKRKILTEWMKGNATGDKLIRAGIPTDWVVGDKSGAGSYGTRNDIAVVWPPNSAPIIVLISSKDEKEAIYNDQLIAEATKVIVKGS
Method in brief: (§1)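 B. cereus beta-lactamase I was preincubated with inhibitor (range 1–100) for 20 min at 25 °C in microtitre plates. Chromogenic substrate nitrocefin was then added, followed by a further 60 min incubation. Hydrolysis was monitored spectrophotometrically at 490 nm, and the reduction in nitrocefin hydrolysis was expressed as % enzyme inhibition.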

[2] = molecular target: Beta-lactamase TEM (Escherichia coli, UniProt P62593); test: The compound was tested for its inhibitory activity towards Class A TEM-1 beta-lactamase from Escherichia coli at 0.3 umol
Sequence of Beta-lactamase TEM (P62593 whole entry): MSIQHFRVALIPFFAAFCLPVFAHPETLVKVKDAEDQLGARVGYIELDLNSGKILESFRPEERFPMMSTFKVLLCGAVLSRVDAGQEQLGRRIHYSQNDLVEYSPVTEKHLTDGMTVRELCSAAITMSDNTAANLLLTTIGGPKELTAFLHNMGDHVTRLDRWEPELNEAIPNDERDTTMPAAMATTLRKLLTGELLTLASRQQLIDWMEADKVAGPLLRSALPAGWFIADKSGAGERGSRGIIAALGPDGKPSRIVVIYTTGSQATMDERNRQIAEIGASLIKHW

[3] = molecular target: T1, Beta-lactamase 1 (Bacillus cereus); test: Inhibitory activity at beta-lactamase I from Bacillus cereus expressed as percent inhibition of beta-lactam hydrolysis at a concentration of 1.0 umol/L; method in brief: as §1
[4] = molecular target: Beta-lactamase class C (Enterobacter cloacae, UniProt Q59401); test: The compound was tested for its inhibitory activity towards Class C beta-lactamase from Enterobacter cloacae 908R at 0.8 umol concentration; assay type: single protein
Sequence of Beta-lactamase class C (Q59401 whole entry): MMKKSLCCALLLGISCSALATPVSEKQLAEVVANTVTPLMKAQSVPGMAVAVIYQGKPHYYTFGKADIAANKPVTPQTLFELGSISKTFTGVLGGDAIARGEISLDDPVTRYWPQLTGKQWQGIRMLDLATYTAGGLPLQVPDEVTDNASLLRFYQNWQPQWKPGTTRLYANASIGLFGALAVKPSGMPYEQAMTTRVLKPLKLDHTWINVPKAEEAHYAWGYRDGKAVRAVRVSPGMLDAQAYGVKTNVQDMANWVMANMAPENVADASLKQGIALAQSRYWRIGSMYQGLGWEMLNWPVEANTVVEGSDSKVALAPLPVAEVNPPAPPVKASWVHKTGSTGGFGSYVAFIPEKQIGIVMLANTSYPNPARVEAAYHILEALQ

[5] = molecular target: T1, Beta-lactamase 1 (Bacillus cereus); test: Inhibitory activity at beta-lactamase I from Bacillus cereus expressed as percent inhibition of beta-lactam hydrolysis at a concentration of 100.0 umol/L; method in brief: as §1
[6] = molecular target: T1, Beta-lactamase 1 (Bacillus cereus); test: Inhibitory activity at beta-lactamase I from Bacillus cereus expressed as percent inhibition of beta-lactam hydrolysis at a concentration of 100.0 umol/L; The inhibitory activity at lower concentrations was not determined; method in brief: as §1

Row | SMILES | inhibition [1] [%] | IC50 ([2]; read-out: IC50) [µM] | inhibition [3] [%] | IC50 [4] [µM] | inhibition [5] [%] | inhibition [6] [%] | IC50 [2] [uM l-1]
1 | C/C=C1/C(=O)N2C(C(=O)O)=C3CCCCC3[C@@H]12 (some centres undefined) | 14 | 39 | -1 | 3 | 61 | – | –
2 | C[C@@H](O)[C@H]1C(=O)N2C(C(=O)O)=C3CCCCC3[C@H]12 (some centres undefined) | – | – | – | – | – | 5 | –
3 | C/C=C1/C(=O)N2C(C(=O)O)=C3CCSCC3[C@H]12 (some centres undefined) | – | 100 | – | 4.2 | – | 38 | –
4 | C[C@@H](O)[C@H]1C(=O)N2C(C(=O)O)=C3CCCCC3[C@@H]12 (some centres undefined) | – | – | – | – | – | 3 | –
5 | CC1(C)[C@H](C(=O)O)N2C(=O)C[C@H]2S1(=O)=O | 40 | – | 2 | – | 77 | – | –
6 | O=C(O)[C@H]1/C(=C/CO)O[C@@H]2CC(=O)N21 | 33 | – | 9 | – | 78 | – | –
7 | C/C=C1/C(=O)N2C(C(=O)[O-])=C3CCCCC3[C@H]12.[Na+] (some centres undefined) | – | – | – | 1.8 | – | 23 | 120
8 | C/C=C1/C(=O)N2C(C(=O)O)=C3CCSCC3[C@@H]12 (some centres undefined) | 19 | 32 | 6 | 5 | 60 | – | –
